Laboratory results taken from ChEMBL document CHEMBL1121854, “New antiarrhythmic agents. 5. alpha-Aminoaceto-2,6-xylidides with functionalized amide alkyl substituents” (J Med Chem, 1981).

What was measured:
[1] = system: Mus musculus; assay: Acute CNS toxicity against arrhythmogenic effects of chloroform in mice after sc administration.; type: functional; settings: Central nervous system
[2] = system: Mus musculus; assay: Antiarrhythmic activity against arrhythmogenic effects of chloroform in mice after sc administration.; type: functional; settings: Heart
Outline: (§1)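 At 20 min they were exposed to chloroform until respiratory arrest, then given a thoracotomy. Leads I and II plus an epicardial ECG were recorded for 30–40 s. Tachycardia was defined as ≥5 s with a ventricular rate >520 beats/min; absence meant protection.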

[3] = Therapeutic index is defined as the ratio of ED50(ataxia)/ED50(protection); settings: read-out: Therapeutic index
Outline: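 Ratio of ED50 for ataxia to ED50 for protection against chloroform-induced ventricular tachycardia in mice. Both ED50 values were derived by Berkson's logit chi-square method from percent responders across dose groups.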

[4] = system: Mus musculus; assay: Acute CNS toxicity against arrhythmogenic effects of chloroform in mice after sc administration; type: functional; settings: Central nervous system
[5] = system: Mus musculus; assay: Antiarrhythmic activity against arrhythmogenic effects of chloroform in mice after sc administration; type: functional; settings: Heart; outline: as §1
[6] = system: Ovis aries; assay: Duration of spinal anesthesia at the anal region was measured in sheep at dose. 40 mg/kg; 50-300; type: functional
Outline: (§2)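 Sterile solutions held 20 mg/mL base (2%) and 50 mg/mL glucose, made from the salts and adjusted to pH 6.1–6.5 with dilute NaOH. 2 mL was injected intrathecally in sheep. Onset of block was recorded at the anal region and hind-limb digits. Duration of pain block at both sites and of loss of weight support was noted. 5% glucose served as vehicle control.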

[7] = system: Ovis aries; assay: Duration of spinal anesthesia at the digits of the hind limbs was measured in sheep at dose. 40 mg/kg; 0-140; type: functional, Hindlimb; outline: as §2
[8] = system: Ovis aries; assay: Duration of spinal anesthesia at the weight support was measured in sheep at dose. 40 mg/kg; 0-165; type: functional; outline: as §2
[9] = system: Ovis aries; assay: Onset of spinal anesthesia at the anal region was measured in sheep at dose 40(mg/kg); 5-50; type: functional; outline: as §2
[10] = system: Ovis aries; assay: Onset of spinal anesthesia at the digits of the hind limbs was measured in sheep at dose 40 (mg/kg); 5-50
[11] = system: Ovis aries; assay: Duration of spinal anesthesia at the anal region was measured in sheep at dose 40(mg/kg); type: functional; outline: as §2
[12] = system: Ovis aries; assay: Duration of spinal anesthesia at the digits of the hind limbs was measured in sheep at dose 40(mg/kg); type: functional, Hindlimb; outline: as §2
[13] = system: Ovis aries; assay: Duration of spinal anesthesia at the weight support was measured in sheep at dose 40(mg/kg); type: functional; outline: as §2
[14] = system: Ovis aries; assay: Duration of spinal anesthesia at the anal region was measured in sheep at dose.40(mg/kg); type: functional; outline: as §2
[15] = system: Ovis aries; assay: Duration of spinal anesthesia at the weight support was measured in sheep at dose.40(mg/kg); type: functional; outline: as §2
[16] = system: Ovis aries; assay: Duration of spinal anesthesia at the digits of the hind limbs was measured in sheep at dose.40(mg/kg); type: functional, Hindlimb; outline: as §2
[17] = system: Ovis aries; assay: Onset of spinal anesthesia at the anal region was measured in sheep at dose 30(mg/kg); type: functional
[18] = system: Ovis aries; assay: Onset of spinal anesthesia at the digits of the hind limbs was measured in sheep at dose 30(mg/kg); type: functional, Hindlimb
[19] = system: Ovis aries; assay: Onset of spinal anesthesia at the anal region was measured in sheep at dose 40(mg/kg); type: functional; outline: as §2
[20] = system: Ovis aries; assay: Onset of spinal anesthesia at the digits of the hind limbs was measured in sheep at dose 40(mg/kg); type: functional, Hindlimb; outline: as §2
[21] = system: Ovis aries; assay: Duration of spinal anesthesia at the anal region was measured in sheep at dose 10(mg/kg); type: functional
[22] = system: Ovis aries; assay: Duration of spinal anesthesia at the digits of the hind limbs was measured in sheep at dose 10(mg/kg); type: functional, Hindlimb
[23] = system: Ovis aries; assay: Duration of spinal anesthesia at the weight support was measured in sheep at dose 10(mg/kg); type: functional
[24] = system: Ovis aries; assay: Onset of spinal anesthesia at the digits of the hind limbs was measured in sheep at dose 10 (mg/kg); type: functional, Hindlimb
[25] = system: Ovis aries; assay: Onset of spinal anesthesia at the anal region was measured in sheep at dose 10(mg/kg); type: functional

`CCOCCN(C(=O)CN)c1c(C)cccc1C` showed an ED50 [1] of 170 µmol/kg, an ED50 [2] of 190 µmol/kg and a selectivity ratio [3] of 0.9.

Work on `Cc1cccc(C)c1NC(=O)C(C)N` (centres undefined) [TOCAINIDE] yielded an ED50 [4] of 760 µmol/kg, an ED50 [5] of 550 µmol/kg and a selectivity ratio [3] of 1.4.

In the case of `CCN(CC)CCN(C(=O)CN)c1c(C)cccc1C`, the ED50 [1] is reported as 1130 µmol/kg, the ED50 [2] is reported as 690 µmol/kg and the Duration of block [6] is reported as 50 min. It also gave a Duration of block [7] of 0 min, a Duration of block [8] of 0 min and an Onset of block [9] of 19 min. For the same compound, the selectivity ratio [3] was 1.6 and the Onset of block [10] was 19 min.

For `CCN(CC)CC(=O)N(CC)c1c(C)cccc1C`, the ED50 [1] was 210 µmol/kg, the ED50 [2] was 140 µmol/kg and the selectivity ratio [3] was 1.5.

With `Cc1cccc(C)c1NC(=O)CN` [GLYCINEXYLIDIDE] the ED50 [4] was 620 µmol/kg, the ED50 [5] was 840 µmol/kg and the selectivity ratio [3] was 0.7.

`CCOCCN(C(=O)CN(CC)CC)c1c(C)cccc1C` gave an ED50 [1] of 80 µmol/kg, an ED50 [2] of 60 µmol/kg and a selectivity ratio [3] of 1.3.

`OC[C@H]1OC(O)[C@H](O)[C@@H](O)[C@@H]1O` (some centres undefined) [DEXTROSE] showed a Duration of block [11] of 0 min, a Duration of block [12] of 0 min and a Duration of block [13] of 0 min.

`CCN(CC)CCN(C(=O)CN1C(=O)c2ccccc2C1=O)c1c(C)cccc1C` showed an ED50 [4] of 10 µmol/kg, an ED50 [5] of 10 µmol/kg and a selectivity ratio [3] of 1.

Compound `CCN(CC)CCN(C(=O)CN(CC)CC)c1c(C)cccc1C` has an ED50 [4] of 600 µmol/kg, an ED50 [5] of 460 µmol/kg and a Duration of block [14] of 0 min. It also gave a Duration of block [15] of 0 min, a selectivity ratio [3] of 1.3 and a Duration of block [16] of 0 min.

Compound `Cc1cccc(C)c1N(CCO)C(=O)CN` has an ED50 [4] of 1080 µmol/kg, an ED50 [5] of 1260 µmol/kg and a selectivity ratio [3] of 0.9.

Work on `CCN(CC)CC(=O)Nc1c(C)cccc1C` [LIDOCAINE] yielded an ED50 [4] of 180 µmol/kg, an ED50 [5] of 210 µmol/kg and an Onset of block [17] of 1 min. For the same compound, the Onset of block [18] was 1.4 min.

In the case of `Cc1cccc(C)c1N(CCN)C(=O)CN`, the ED50 [1] is reported as 1050 µmol/kg, the ED50 [2] is reported as 390 µmol/kg and the selectivity ratio [3] is reported as 2.7.

In the case of `CCN(CC)CC(=O)N(CCN)c1c(C)cccc1C`, the ED50 [1] is reported as 560 µmol/kg, the ED50 [2] is reported as 120 µmol/kg and the Duration of block [14] is reported as 270 min. The Duration of block [15] was 195 min, the Onset of block [19] was 5 min and the Onset of block [20] was 15 min. For the same compound, the selectivity ratio [3] was 4.7 and the Duration of block [16] was 132 min.

`CCCN(C(=O)CN(CC)CC)c1c(C)cccc1C` showed an ED50 [1] of 150 µmol/kg, an ED50 [2] of 170 µmol/kg and a selectivity ratio [3] of 0.9.

Work on `CCCCNc1ccc(C(=O)OCCN(C)C)cc1` [TETRACAINE] yielded a Duration of block [21] of 302 min, a Duration of block [22] of 285 min and a Duration of block [23] of 458 min. The Onset of block [24] was 1.2 min and the Onset of block [25] was 1.13 min.

Compound `CCN(CC)CC(=O)N(CCO)c1c(C)cccc1C` has an ED50 [1] of 490 µmol/kg, an ED50 [2] of 180 µmol/kg and a selectivity ratio [3] of 2.7.
